Measured values taken from ChEMBL document CHEMBL4715738, “In Vitro Antibacterial Activity of Curcumin-Polymyxin B Combinations against Multidrug-Resistant Bacteria Associated with Traumatic Wound Infections” (J Nat Prod, 2016).
The source made the active and inactive calls.

How the values were obtained:
Acinetobacter baumannii [1] = experiment: Synergistic antibacterial activity against Acinetobacter baumannii AB16 harboring OXA-23 clone 2 assessed as fractional inhibitory concentration index measured after 24 hrs in presence of curcumin by checkerboard assay; format: functional
Summary of the method: (§1)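 FICI was derived from checkerboard MICs. Synergy was defined as FICI ≤ 0.5 and additive as FICI > 0.5−4.0. Where an MIC was not reached, the dilution above the maximum dose was used in the FICI calculation. Experiments were run in triplicate and reported as means.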

Escherichia coli [2] = experiment: Synergistic antibacterial activity against Escherichia coli EC204 harboring NDM-1 assessed as fractional inhibitory concentration index measured after 24 hrs in presence of curcumin by checkerboard assay; format: functional; summary of the method: as §1
Staphylococcus aureus [3] = experiment: Synergistic antibacterial activity against vancomycin-intermediate resistant Staphylococcus aureus Mu50 assessed as fractional inhibitory concentration index measured after 24 hrs in presence of curcumin by checkerboard assay; format: functional; summary of the method: as §1
Streptococcus pyogenes [4] = experiment: Antibacterial activity against Streptococcus pyogenes SPY1 assessed as reduction in bacterial growth incubated for 24 hrs in presence of curcumin; format: functional
Acinetobacter baumannii [5] = experiment: Synergistic antibacterial activity against Acinetobacter baumannii AB14 harboring OXA-23 clone 1 assessed as fractional inhibitory concentration index measured after 24 hrs in presence of curcumin by checkerboard assay; format: functional; summary of the method: as §1
Staphylococcus aureus [6] = experiment: Antibacterial activity against methicillin-resistant Staphylococcus aureus NCTC 12493 assessed as reduction in bacterial growth incubated for 24 hrs in presence of curcumin; format: functional
Pseudomonas aeruginosa [7] = experiment: Antibacterial activity against Pseudomonas aeruginosa PA14 assessed as reduction in bacterial growth incubated for 24 hrs in presence of curcumin; format: functional
Enterococcus faecium [8] = experiment: Antibacterial activity against vancomycin-resistant Enterococcus faecium OEF65 assessed as reduction in bacterial growth incubated for 24 hrs in presence of curcumin; format: functional
Enterococcus faecium [9] = experiment: Synergistic antibacterial activity against vancomycin-resistant Enterococcus faecium OEF42 assessed as fractional inhibitory concentration index measured after 24 hrs in presence of curcumin by checkerboard assay; format: functional; summary of the method: as §1
Escherichia coli [10] = experiment: Additive antibacterial activity against Escherichia coli NCTC 12241 assessed as fractional inhibitory concentration index measured after 24 hrs in presence of curcumin by checkerboard assay; format: functional
Acinetobacter baumannii [11] = experiment: Synergistic antibacterial activity against Acinetobacter baumannii NCTC 19606 assessed as fractional inhibitory concentration index measured after 24 hrs in presence of curcumin by checkerboard assay; format: functional; summary of the method: as §1
Staphylococcus aureus [12] = experiment: Antibacterial activity against methicillin-resistant Staphylococcus aureus NCTC 12493 assessed as reduction in colony formation at MIC measured up to 24 hrs by time kill assay; format: functional, organism-based; details: time hrs <=24
Summary of the method: (§2)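 Time-kill in 10 mL Mueller-Hinton 2 broth, 37 °C with continuous agitation, 24 h. Inoculum was a 1/1000 dilution of a 16 h overnight culture, about 10^6 CFU/mL. Single agents at 1× MIC; combination at 1× MIC polymyxin B plus 0.5× MIC curcumin. Samples at 0, 2, 4, 6 and 24 h were serially diluted and plated on IsoSensitest agar for CFU/mL.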

Streptococcus pyogenes [13] = experiment: Synergistic antibacterial activity against Streptococcus pyogenes SPY3 assessed as fractional inhibitory concentration index measured after 24 hrs in presence of curcumin by checkerboard assay
Acinetobacter baumannii [14] = experiment: Antibacterial activity against Acinetobacter baumannii AB12 harboring OXA-23 assessed as reduction in bacterial growth incubated for 24 hrs in presence of curcumin; format: functional
Staphylococcus aureus [15] = experiment: Antibacterial activity against methicillin-resistant Staphylococcus aureus NCTC 12493 assessed as reduction in bacterial colony formation at 0.5 fold MIC measured after 24 hrs by time kill assay; format: functional, organism-based
Pseudomonas aeruginosa [16] = experiment: Antibacterial activity against Pseudomonas aeruginosa PAO1 assessed as reduction in bacterial growth incubated for 24 hrs in presence of polymyxin B; format: functional
Acinetobacter baumannii [17] = experiment: Antibacterial activity against Acinetobacter baumannii AB12 harboring OXA-23 assessed as reduction in bacterial growth incubated for 24 hrs in presence of polymyxin B; format: functional
Streptococcus pyogenes [18] = experiment: Antibacterial activity against Streptococcus pyogenes SPY2 assessed as reduction in bacterial growth incubated for 24 hrs in presence of polymyxin B; format: functional
[19] = tested on: Stenotrophomonas maltophilia; experiment: Potentiation of polymyxin B-induced antibacterial activity against Stenotrophomonas maltophilia SMS01 assessed as fold reduction in polymyxin B MIC measured after 24 hrs in presence of polymyxin B by checkerboard assay; format: functional
Escherichia coli [20] = experiment: Antibacterial activity against Escherichia coli EC2 harboring CTX-M-15 assessed as reduction in bacterial growth incubated for 24 hrs in presence of polymyxin B; format: functional
[21] = tested on: Stenotrophomonas maltophilia; experiment: Bactericidal activity against Stenotrophomonas maltophilia NCTC 102586 assessed as bacterial cell death at 0.5 fold MIC measured after 4 to 6 hrs in presence of polymyxin B at MIC by time kill assay relative to control; format: functional; details: time 4-6 hrs; summary of the method: as §2
Pseudomonas aeruginosa [22] = experiment: Potentiation of polymyxin B-induced antibacterial activity against Pseudomonas aeruginosa PA14 assessed as fold reduction in polymyxin B MIC measured after 24 hrs in presence of polymyxin B by checkerboard assay; format: functional
Escherichia coli [23] = experiment: Potentiation of polymyxin B-induced antibacterial activity against Escherichia coli EC204 harboring NDM-1 assessed as fold reduction in polymyxin B MIC measured after 24 hrs in presence of polymyxin B by checkerboard assay; format: functional
HaCaT [24] = experiment: Cytotoxicity against human HaCaT cells at 43.4 uM measured after 4 hrs in presence of 1.5 uM polymyxin B by CyTox 96 nonradioactive assay relative to control; format: cell-based
Escherichia coli [25] = experiment: Antibacterial activity against Escherichia coli EC204 harboring NDM-1 assessed as reduction in bacterial growth incubated for 24 hrs in presence of polymyxin B; format: functional
[26] = tested on: Stenotrophomonas maltophilia; experiment: Potentiation of polymyxin B-induced antibacterial activity against Stenotrophomonas maltophilia NCTC 10258 assessed as fold reduction in polymyxin B MIC measured after 24 hrs in presence of polymyxin B by checkerboard assay; format: functional
Enterococcus faecalis = experiment: Antibacterial activity against […] Enterococcus faecalis ATCC 29212 assessed as reduction in bacterial growth incubated for 24 hrs in presence of polymyxin B; format: functional
Staphylococcus aureus [27] = experiment: Bactericidal activity against methicillin-resistant Staphylococcus aureus NCTC 12493 assessed as log reduction in colony forming units at 0.5 fold MIC measured after 24 hrs in presence of polymyxin B at MIC by time kill assay; format: functional; summary of the method: as §2
Acinetobacter baumannii [28] = experiment: Antibacterial activity against Acinetobacter baumannii NCTC 19606 assessed as reduction in bacterial growth incubated for 24 hrs in presence of polymyxin B; format: functional
Staphylococcus aureus [29] = experiment: Antibacterial activity against vancomycin-intermediate resistant Staphylococcus aureus Mu50 assessed as reduction in bacterial growth incubated for 24 hrs in presence of polymyxin B; format: functional
Acinetobacter baumannii [30] = experiment: Bactericidal activity against Acinetobacter baumannii NCTC 19606 assessed as log reduction in colony forming units at 0.5 fold MIC measured after 24 hrs in presence of polymyxin B at MIC by time kill assay; format: functional
Summary of the method: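 Time-kill in Mueller-Hinton 2 broth. Inoculum was a 1/1000 dilution of a 16 h overnight culture, about 10^6 CFU/mL, 10 mL per tube. Arms were each agent alone at ×1 MIC, or the combination at ×1 MIC plus ×0.5 MIC partner. Incubated at 37 °C with continuous agitation for 24 h. Samples taken at 0, 2, 4, 6 and 24 h, serially diluted and plated on IsoSensitest agar for CFU counts.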

HaCaT [31] = experiment: Cytotoxicity against human HaCaT cells at 174 uM measured after 4 hrs by CyTox 96 nonradioactive assay relative to control; format: cell-based

For `CC[C@H](C)CCCCC(=O)N[C@@H](CCN)C(=O)N[C@H](C(=O)N[C@@H](CCN)C(=O)N[C@H]1CCNC(=O)[C@H]([C@@H](C)O)NC(=O)[C@H](CCN)NC(=O)[C@H](CCN)NC(=O)[C@H](CC(C)C)NC(=O)[C@@H](Cc2ccccc2)NC(=O)[C@H](CCN)NC1=O)[C@@H](C)O.O=S(=O)(O)O`, the “fractional inhibitory concentration index (FICI)” value (Acinetobacter baumannii [1]) was 0.068, the “fractional inhibitory concentration index (FICI)” value (Escherichia coli [2]) was 0.313 and the “fractional inhibitory concentration index (FICI)” value (Staphylococcus aureus [3]) was 0.047. For the same molecule, the MIC (Streptococcus pyogenes [4]) was 0.19 µM, the “fractional inhibitory concentration index (FICI)” value (Acinetobacter baumannii [5]) was 0.375 and the MIC (Staphylococcus aureus [6]) was 0.79 µM. The MIC (Pseudomonas aeruginosa [7]) was 0.012 µM, the MIC (Enterococcus faecium [8]) was 1.5 µM and the “fractional inhibitory concentration index (FICI)” value (Enterococcus faecium [9]) was 0.094. The “fractional inhibitory concentration index (FICI)” value (Escherichia coli [10]) was 0.52, the “fractional inhibitory concentration index (FICI)” value (Acinetobacter baumannii [11]) was 0.068 and the Activity (Staphylococcus aureus [12]) was “inactive”. The “fractional inhibitory concentration index (FICI)” value (Streptococcus pyogenes [13]) was 0.5 and the MIC (Acinetobacter baumannii [14]) was 0.024 µM.
For `COc1cc(/C=C/C(=O)CC(=O)/C=C/c2ccc(O)c(OC)c2)ccc1O` [CURCUMIN], the Activity (Staphylococcus aureus [15]) was “inactive”, the MIC (Pseudomonas aeruginosa [16]) was 43 µM and the MIC (Acinetobacter baumannii [17]) was 87 µM. The MIC (Streptococcus pyogenes [18]) was 22 µM, the “fold change (FC)” value [19] was 3 and the MIC (Escherichia coli [20]) was 43 µM. The Activity [21] was 100%, the “fold change (FC)” value (Pseudomonas aeruginosa [22]) was 3 and the “fold change (FC)” value (Escherichia coli [23]) was 3. For the same molecule, the Activity (HaCaT [24]) was 22%, the MIC (Escherichia coli [25]) was 174 µM and the “fold change (FC)” value [26] was 3. For the same molecule, the MIC (Enterococcus faecalis) was 87 µM, the Activity (Staphylococcus aureus [27]) was over 3 log10CFU/ml and the MIC (Acinetobacter baumannii [28]) was 22 µM. For the same molecule, the MIC (Staphylococcus aureus [29]) was 43 µM, the Activity (Acinetobacter baumannii [30]) was over 3 log10CFU/ml and the Activity (HaCaT [31]) was 34%.
